# Laboratory results as given in ChEMBL document CHEMBL1955799, “Cyclic dipeptides exhibit potency for scavenging radicals” (Bioorg Med Chem, 2012).
# Key:
# Format in all cases: functional
# [1] = Antioxidant activity assessed as hydroxyl radical scavenging activity at 2.5 mM by electron spin resonance method
# Procedure, shortened: (§1)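 ESR spectrometry of radical signal, same settings for hydroxyl and superoxide radicals: magnetic field 335.7 ± 5 mT, power 4 mW at 9.414 GHz, modulation 100 kHz 1 × 0.079 mT, response 0.1 s, amplitude 160, sweep time 2 min, 25 °C. Activity is expressed as % inhibition of the radical signal.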
# [2] = Antioxidant activity assessed as hydroxyl radical scavenging activity by electron spin resonance method; procedure, shortened: as §1
# [3] = Antioxidant activity assessed as superoxide radical scavenging activity at 2.5 mM by electron spin resonance method; procedure, shortened: as §1
# [4] = Antioxidant activity assessed as superoxide radical scavenging activity by electron spin resonance method; procedure, shortened: as §1
Molecule,inhibition [1],IC50 [2],inhibition [3],IC50 [4]
CC(C)C[C@@H]1NC(=O)[C@H](CCC(=O)O)NC1=O,97.8%,80 µM,0%,
CC(C)C[C@@H]1NC(=O)[C@H](CS)NC1=O,88.9%,100 µM,83.3%,880 µM
CC(C)C[C@@H]1NC(=O)[C@H](C(C)C)NC1=O,12.3%,,0%,
CC(C)C[C@@H]1NC(=O)[C@H](CO)NC1=O,95.2%,1000 µM,0%,
CC(C)C[C@@H]1NC(=O)[C@@H]2CCCN2C1=O,86.2%,1100 µM,0%,
CC(C)C[C@@H]1NC(=O)[C@H](Cc2cnc[nH]2)NC1=O,83.9%,850 µM,0%,
CC(C)C[C@@H]1NC(=O)[C@H](CC(=O)O)NC1=O,95%,4 µM,0%,
CC(C)C[C@@H]1NC(=O)[C@H](Cc2c[nH]c3ccccc23)NC1=O,66%,1800 µM,0%,
CC(C)C[C@@H]1NC(=O)[C@H](CC(N)=O)NC1=O,96%,170 µM,0%,
CC(C)C[C@@H]1NC(=O)[C@H](CCC(N)=O)NC1=O,19%,,0%,
CC(C)C[C@@H]1NC(=O)[C@H](CCCCN)NC1=O,96%,160 µM,0%,
CC(C)C[C@@H]1NC(=O)CNC1=O,0%,,0%,
VITAMIN E,37.7%,,32.3%,
CSCC[C@@H]1NC(=O)[C@H](CC(C)C)NC1=O,79%,800 µM,0%,
CC(C)C[C@@H]1NC(=O)[C@H](C)NC1=O,,,0%,
CC(C)C[C@@H]1NC(=O)[C@H](CC(C)C)NC1=O,26%,,0%,
CC(C)C[C@@H]1NC(=O)[C@H]([C@@H](C)O)NC1=O,0%,,0%,
CC(C)C[C@@H]1NC(=O)[C@H](Cc2ccccc2)NC1=O,23.5%,,0%,
